In brackets after ≈: the same amount, converted by molar mass.
Assays:
U-251 [1] = assay: Antiproliferative activity against human U251 cells after 48 hrs by sulforhodamine B assay; assay type: functional; conditions: U-251, 48 h
Procedure, shortened: (§1)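 Tumor cells grown in RPMI 1640 with 5% fetal bovine serum, with penicillin/streptomycin in experimental cultures. Exposed in 96-well plates to samples in DMSO/RPMI at 0.25, 2.5, 25 and 250 µg/mL, 37 °C, 5% CO2, 48 h. Fixed with 50% trichloroacetic acid before (T0) and after treatment, protein stained with sulforhodamine B and read at 540 nm. GI50, TGI and LC50 in µg/mL from dose-response curves by non-linear regression.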

MCF7 [2] = assay: Antiproliferative activity against human MCF7 cells after 48 hrs by sulforhodamine B assay; assay type: functional; conditions: MCF7, 48 h; procedure, shortened: as §1
NCI/ADR-RES [3] = assay: Antiproliferative activity against human NCI/ADR-RES cells after 48 hrs by sulforhodamine B assay; assay type: functional; procedure, shortened: as §1
786-0 [4] = assay: Antiproliferative activity against human 786-0 cells after 48 hrs by sulforhodamine B assay; assay type: functional; conditions: 786-0, 48 h; procedure, shortened: as §1
NCI-H460 [5] = assay: Antiproliferative activity against human NCI-H460 cells after 48 hrs by sulforhodamine B assay; assay type: functional; conditions: NCI-H460, 48 h; procedure, shortened: as §1
[6] = Antiproliferative activity against human PC3 cells after 48 hrs by sulforhodamine B assay; assay type: functional; conditions: PC-3, 48 h; procedure, shortened: as §1
[7] = Antiproliferative activity against human OVCAR3 cells after 48 hrs by sulforhodamine B assay; assay type: functional; conditions: OVCAR-3, 48 h; procedure, shortened: as §1
HaCaT [8] = assay: Cytotoxicity against human HaCaT cells after 48 hrs by sulforhodamine B assay; assay type: cell-based
U-251 [9] = assay: Antiproliferative activity against human U251 cells assessed as tumor growth inhibition after 48 hrs by sulforhodamine B assay; assay type: functional; conditions: U-251, 48 h; procedure, shortened: as §1
MCF7 [10] = assay: Antiproliferative activity against human MCF7 cells assessed as tumor growth inhibition after 48 hrs by sulforhodamine B assay; assay type: functional; conditions: MCF7, 48 h; procedure, shortened: as §1
NCI/ADR-RES [11] = assay: Antiproliferative activity against human NCI/ADR-RES cells assessed as tumor growth inhibition after 48 hrs by sulforhodamine B assay; assay type: functional; procedure, shortened: as §1
786-0 [12] = assay: Antiproliferative activity against human 786-0 cells assessed as tumor growth inhibition after 48 hrs by sulforhodamine B assay; assay type: functional; conditions: 786-0, 48 h; procedure, shortened: as §1
NCI-H460 [13] = assay: Antiproliferative activity against human NCI-H460 cells assessed as tumor growth inhibition after 48 hrs by sulforhodamine B assay; assay type: functional; conditions: NCI-H460, 48 h; procedure, shortened: as §1
[14] = Antiproliferative activity against human PC3 cells assessed as tumor growth inhibition after 48 hrs by sulforhodamine B assay; assay type: functional; conditions: PC-3, 48 h; procedure, shortened: as §1
[15] = Antiproliferative activity against human OVCAR3 cells assessed as tumor growth inhibition after 48 hrs by sulforhodamine B assay; assay type: functional; conditions: OVCAR-3, 48 h; procedure, shortened: as §1
HaCaT [16] = assay: Cytotoxicity against human HaCaT cells assessed as tumor growth inhibition after 48 hrs by sulforhodamine B assay; assay type: cell-based
Procedure, shortened: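 Non-tumor lines (human HaCaT keratinocytes; Vero) in RPMI 1640 with 5% FBS, with penicillin/streptomycin added to experimental cultures. 48 h exposure at 0.25–250 µg/mL (DMSO/RPMI), 37 °C, 5% CO2. TCA fixation at time zero and at end, sulforhodamine B protein stain, absorbance 540 nm. TGI (total growth inhibition) from non-linear regression of the dose-response curve.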

Structure (SMILES) | GI50 (U-251 [1]) [µg/mL] | GI50 (MCF7 [2]) [µg/mL] | GI50 (NCI/ADR-RES [3]) [µg/mL] | GI50 (786-0 [4]) [µg/mL] | GI50 (NCI-H460 [5]) [µg/mL] | GI50 [6] [µg/mL] | GI50 [7] [µg/mL] | LC50 (HaCaT [8]) [µg/mL] | TGI (U-251 [9]) [µg/mL] | TGI (MCF7 [10]) [µg/mL] | TGI (NCI/ADR-RES [11]) [µg/mL] | TGI (786-0 [12]) [µg/mL] | TGI (NCI-H460 [13]) [µg/mL] | TGI [14] [µg/mL] | TGI [15] [µg/mL] | TGI (HaCaT [16]) [µg/mL]
CCCCCCCC/C=C\CCCCCCCC(=O)N1CCCCC1 | 6.7 (≈ 19.2 µM) | 7.6 (≈ 21.7 µM) | 7.7 (≈ 22 µM) | 10.6 (≈ 30.3 µM) | 23 (≈ 65.8 µM) | 8.7 (≈ 24.9 µM) | 9.3 (≈ 26.6 µM) | 7.7 (≈ 22 µM) | 25 (≈ 71.5 µM) | 33.3 (≈ 95.3 µM) | 47.4 (≈ 136 µM) | 40.7 (≈ 116 µM) | 40.7 (≈ 116 µM) | 31.8 (≈ 91 µM) | 35.4 (≈ 101 µM) | 47.9 (≈ 137 µM)
CCCCCCCC/C=C\CCCCCCCC(=O)N1CCOCC1 | 2.8 (≈ 7.96 µM) | 4.9 (≈ 13.9 µM) | 3.3 (≈ 9.39 µM) | 4.5 (≈ 12.8 µM) | 7.9 (≈ 22.5 µM) | 5.2 (≈ 14.8 µM) | 4.9 (≈ 13.9 µM) | 5.3 (≈ 15.1 µM) | 6.6 (≈ 18.8 µM) | 13.1 (≈ 37.3 µM) | 10.6 (≈ 30.2 µM) | 11.2 (≈ 31.9 µM) | 34.7 (≈ 98.7 µM) | 14.8 (≈ 42.1 µM) | 13.9 (≈ 39.5 µM) | 23.2 (≈ 66 µM)
CCCCCC[C@@H](O)C/C=C\CCCCCCCC(=O)N1CCOCC1 | 33.1 (≈ 90 µM) | 41.8 (≈ 114 µM) | 29.4 (≈ 80 µM) | 36 (≈ 97.9 µM) | 49.1 (≈ 134 µM) | 38.5 (≈ 105 µM) | 31 (≈ 84.3 µM) | 41.3 (≈ 112 µM) | 54.5 (≈ 148 µM) | 116 (≈ 314 µM) | 143 (≈ 388 µM) | 75.7 (≈ 206 µM) | 152 (≈ 415 µM) | 72.6 (≈ 198 µM) | 62.2 (≈ 169 µM) | 97.4 (≈ 265 µM)
CCCCC/C=C\C/C=C\CCCCCCCC(=O)N[C@@H](C)c1ccccc1 | 0.7 (≈ 1.82 µM) | 5.3 (≈ 13.8 µM) | 3 (≈ 7.82 µM) | 3.2 (≈ 8.34 µM) | 6.1 (≈ 15.9 µM) | 6.8 (≈ 17.7 µM) | 3.5 (≈ 9.12 µM) | 1.3 (≈ 3.39 µM) | 5.1 (≈ 13.3 µM) | 38.6 (≈ 101 µM) | 16.4 (≈ 42.8 µM) | 7.7 (≈ 20.1 µM) | 38.9 (≈ 101 µM) | 7.7 (≈ 20.1 µM) | 20 (≈ 52.1 µM) | 77.2 (≈ 201 µM)
CCCCCCCCCCCCCCCC(=O)N1CCCC1 | 4.6 (≈ 14.9 µM) | 4.6 (≈ 14.9 µM) | 4.6 (≈ 14.9 µM) | 5.5 (≈ 17.8 µM) | 5.9 (≈ 19.1 µM) | 4.7 (≈ 15.2 µM) | 6.3 (≈ 20.4 µM) | 4.8 (≈ 15.5 µM) | 11.4 (≈ 36.8 µM) | 13.2 (≈ 42.6 µM) | 30 (≈ 96.9 µM) | 16.1 (≈ 52 µM) | 33.5 (≈ 108 µM) | 12.2 (≈ 39.4 µM) | 22.9 (≈ 74 µM) | 12.9 (≈ 41.7 µM)
CCCCCCCCCCCCCCCCCC(=O)N[C@H](C)c1ccccc1 | 161 (≈ 414 µM) | 0.06 (≈ 0.155 µM) | 25.7 (≈ 66.3 µM) |  |  |  |  |  | > 250 | > 250 | > 250 | > 250 | > 250 | > 250 | > 250 | > 250
CCCCCCCCCCCCCCCCCC(=O)N[C@@H](C)c1ccccc1 |  |  |  |  |  |  |  | 69.5 (≈ 179 µM) | > 250 | > 250 | > 250 | > 250 | > 250 | > 250 | > 250 | > 250
CCCCCCCCCCCCCCCC(=O)NCc1ccccc1 |  |  |  |  |  |  |  |  | > 250 | > 250 | > 250 | > 250 | > 250 | > 250 | > 250 | > 250
CCCCCCCCCCCCCCCC(=O)N1CCOCC1 | 25 (≈ 76.8 µM) | 15.4 (≈ 47.3 µM) | 6.2 (≈ 19 µM) | 33.1 (≈ 102 µM) | 34.1 (≈ 105 µM) | 22.2 (≈ 68.2 µM) | 33.1 (≈ 102 µM) | 28.9 (≈ 88.8 µM) | 55.9 (≈ 172 µM) | 54.7 (≈ 168 µM) | 70.3 (≈ 216 µM) | 69.9 (≈ 215 µM) | 91 (≈ 280 µM) | 36.7 (≈ 113 µM) | 72.7 (≈ 223 µM) | 73.7 (≈ 226 µM)
CCCCC/C=C\C/C=C\CCCCCCCC(=O)N1CCCCC1 | 44.2 (≈ 127 µM) | 22.1 (≈ 63.6 µM) | 63.2 (≈ 182 µM) | 58.4 (≈ 168 µM) | 29.1 (≈ 83.7 µM) | 53.6 (≈ 154 µM) | 48.9 (≈ 141 µM) | 4.2 (≈ 12.1 µM) | 22.1 (≈ 63.6 µM) | 44.2 (≈ 127 µM) | 63.2 (≈ 182 µM) | 29.1 (≈ 83.7 µM) | 53.6 (≈ 154 µM) | 48.9 (≈ 141 µM) | 58.4 (≈ 168 µM) | 30.5 (≈ 87.7 µM)
CCCCCCCC/C=C\CCCCCCCC(=O)N[C@@H](C)c1ccccc1 | 5.1 (≈ 13.2 µM) | 7.17 (≈ 18.6 µM) | 0.3 (≈ 0.778 µM) | 10.3 (≈ 26.7 µM) | 15.2 (≈ 39.4 µM) | 13.7 (≈ 35.5 µM) | 10.5 (≈ 27.2 µM) | 6.4 (≈ 16.6 µM) | 17.8 (≈ 46.2 µM) | 43 (≈ 112 µM) | 7.1 (≈ 18.4 µM) | 45.8 (≈ 119 µM) | 49.3 (≈ 128 µM) | 47.1 (≈ 122 µM) | 45.5 (≈ 118 µM) | 36.8 (≈ 95.4 µM)
CCCCCCCC/C=C/CCCCCCCC(=O)N[C@@H](C)c1ccccc1 |  | 110 (≈ 286 µM) |  |  |  |  | 21.7 (≈ 56.3 µM) | 24.6 (≈ 63.8 µM) | > 250 | > 250 | > 250 | > 250 | > 250 | > 250 | > 250 | > 250
CCCCCCCCCCCCCCCCCC(=O)N1CCCC1 | 8 (≈ 23.7 µM) | 7.4 (≈ 21.9 µM) | 7.1 (≈ 21 µM) | 14 (≈ 41.5 µM) | 10.8 (≈ 32 µM) | 9.4 (≈ 27.8 µM) | 7.3 (≈ 21.6 µM) | 6.3 (≈ 18.7 µM) | 32.5 (≈ 96.3 µM) | 39.9 (≈ 118 µM) | 43.5 (≈ 129 µM) | 48.4 (≈ 143 µM) | 56.8 (≈ 168 µM) | 36 (≈ 107 µM) | 68.5 (≈ 203 µM) | 27.4 (≈ 81.2 µM)
CCCCCC[C@@H](O)C/C=C\CCCCCCCC(=O)N1CCCCC1 | 14.8 (≈ 40.5 µM) | 6.3 (≈ 17.2 µM) | 22.7 (≈ 62.1 µM) | 24.2 (≈ 66.2 µM) | 10.7 (≈ 29.3 µM) | 23.3 (≈ 63.7 µM) | 16.6 (≈ 45.4 µM) | 2.6 (≈ 7.11 µM) | 6.3 (≈ 17.2 µM) | 14.8 (≈ 40.5 µM) | 22.7 (≈ 62.1 µM) | 10.7 (≈ 29.3 µM) | 23.3 (≈ 63.7 µM) | 16.6 (≈ 45.4 µM) | 24.2 (≈ 66.2 µM) | 12.8 (≈ 35 µM)
CCCCCCCCCCCCCCCCCC(=O)N1CCOCC1 | 39.9 (≈ 113 µM) | 42.8 (≈ 121 µM) | 33.1 (≈ 93.6 µM) | 41.1 (≈ 116 µM) | 53.1 (≈ 150 µM) | 41.1 (≈ 116 µM) | 43.3 (≈ 122 µM) | 41.5 (≈ 117 µM) | 82.6 (≈ 234 µM) | 81.7 (≈ 231 µM) | 86.9 (≈ 246 µM) | 85.6 (≈ 242 µM) | 161 (≈ 455 µM) | 102 (≈ 290 µM) | 111 (≈ 314 µM) | 94.2 (≈ 266 µM)
CCCCCCCCCCCCCCCCCC(=O)NCCO [N-(2-HYDROXYETHYL)STEARAMIDE] | 117 (≈ 357 µM) | 130 (≈ 395 µM) | 158 (≈ 481 µM) |  |  | 75.6 (≈ 231 µM) | 158 (≈ 481 µM) | 117.7 (≈ 359 µM) | > 250 | > 250 | > 250 | > 250 | > 250 | > 250 | > 250 | > 250
CCCCCCCCCCCCCCCC(=O)NCCO [PALMIDROL] |  |  | 158 (≈ 527 µM) |  |  |  |  |  | > 250 | > 250 | > 250 | > 250 | > 250 | > 250 | > 250 | > 250

Reference: ChEMBL document CHEMBL3392966, “Antiproliferative activity of synthetic fatty acid amides from renewable resources” (Bioorg Med Chem, 2015)
